Experiment [1] in a line: Phototoxicity against human NCTC-2544 cells exposed to irradiation with 3.75 J/cm'2 UVA light prior to 72 hrs drug exposure by MTT assay. Format: cell-based. The note with it: NCTC-2544, light or radiation study. In short, it runs like this: (§1)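 Phototoxicity panel: NCTC-2544 keratinocytes, LoVo adenocarcinoma, K562 and Jurkat leukemia cells. Cells with compound received UVA at 2.5 or 3.75 J/cm2. Cell growth was measured by MTT after 72 h of exposure. IC50 is the concentration inhibiting growth by 50%.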

Experiment [2] relates to Jurkat. The experiment in a line: Induction of lipid peroxidation in 2.5 J/cm'2 UVA light irradiated human Jurkat cells at 20 uM by TBARS test. The format is functional, cell-based.
Experiment [3] relates to Jurkat. Kind of experiment: Cell cycle arrest in 2.5 J/cm'2 UVA light irradiated human Jurkat cells assessed as accumulation at subG1 phase at 5 uM after 24 hrs by DNA cytometry. The format is functional. An outline of the steps:
(§2)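 Jurkat (T-cell leukemia) cells were UVA-irradiated at 2.5 J/cm2 in the presence of 5 µM compound. DNA content was analysed by flow cytometry 24 h after irradiation. Controls were non-irradiated cells and cells irradiated without compound. A representative experiment is shown, repeated two times.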

The subject of experiment [4] is K562. Kind of experiment: Phototoxicity against human K562 cells exposed to irradiation with 3.75 J/cm'2 UVA light prior to 72 hrs drug exposure by MTT assay. Format: functional, cell-based. The following applies: K562, light or radiation study. An outline of the steps: as §1
The nature of experiment [5]: Phototoxicity against human NCTC-2544 cells exposed to irradiation with 2.5 J/cm'2 UVA light prior to 72 hrs drug exposure by MTT assay. The format is cell-based. The following applies: NCTC-2544, light or radiation study. In short, it runs like this: as §1
Experiment [6] deals with LoVo. Kind of experiment: Phototoxicity against human LoVo cells exposed to irradiation with 3.75 J/cm'2 UVA light prior to 72 hrs drug exposure by MTT assay. The format is functional, cell-based. The note with it: light or radiation study. An outline of the steps: as §1
Experiment [7] concerns Jurkat. Kind of experiment: Induction of lipid peroxidation in 2.5 J/cm'2 UVA light irradiated human Jurkat cells at 5 uM by TBARS test. Format: functional, cell-based.
Experiment [8] has as its system Jurkat. Kind of experiment: Induction of lipid peroxidation in 2.5 J/cm'2 UVA light irradiated human Jurkat cells at 10 uM by TBARS test. The format is functional, cell-based.
For experiment [9], the system named is Jurkat. Kind of experiment: Phototoxicity against human Jurkat cells exposed to irradiation with 3.75 J/cm'2 UVA light prior to 72 hrs drug exposure by MTT assay. The format is functional, cell-based. The following applies: light or radiation study. In short, it runs like this:
as §1

The test system of experiment [10] is LoVo. The experiment in a line: Phototoxicity against human LoVo cells exposed to irradiation with 2.5 J/cm'2 UVA light prior to 72 hrs drug exposure by MTT assay. The format is functional, cell-based. The following applies: light or radiation study. An outline of the steps:
as §1

Experiment [11] relates to Jurkat. The experiment in a line: Cell cycle arrest in 2.5 J/cm'2 UVA light irradiated human Jurkat cells assessed as accumulation at G2/M phase at 5 uM after 24 hrs by DNA cytometry. Format: functional. In short, it runs like this: as §2
Experiment [12] has as its system LoVo. Kind of experiment: Cytotoxicity against human LoVo cells after 72 hrs by MTT assay. Format: functional, cell-based.
The test system of experiment [13] is Jurkat. The experiment in a line: Cell cycle arrest in 2.5 J/cm'2 UVA light irradiated human Jurkat cells assessed as accumulation at S phase at 5 uM after 24 hrs by DNA cytometry. The format is functional. In short, it runs like this: as §2
In experiment [14] the test system is K562. The experiment in a line: Phototoxicity against human K562 cells exposed to irradiation with 2.5 J/cm'2 UVA light prior to 72 hrs drug exposure by MTT assay. The note with it: K562, light or radiation study. The format is functional, cell-based. An outline of the steps: as §1
Experiment [15] is described as follows: Cytotoxicity against human NCTC-2544 cells after 72 hrs by MTT assay. Format: cell-based. The following applies: NCTC-2544, 72 h.
Experiment [16] deals with Jurkat. Kind of experiment: Phototoxicity against human Jurkat cells exposed to irradiation with 2.5 J/cm'2 UVA light prior to 72 hrs drug exposure by MTT assay. Format: functional, cell-based. The following applies: light or radiation study. An outline of the steps: as §1
Experiment [17] deals with K562. Kind of experiment: Cytotoxicity against human K562 cells after 72 hrs by MTT assay. Format: functional, cell-based. The following applies: K562, 72 h.
Experiment [18] has as its system Jurkat. The experiment in a line: Cell cycle arrest in 2.5 J/cm'2 UVA light irradiated human Jurkat cells assessed as accumulation at G1 phase at 5 uM after 24 hrs by DNA cytometry. Format: functional. In short, it runs like this:
as §2

Experiment [19] has as its system Jurkat. The experiment in a line: Cytotoxicity against human Jurkat cells after 72 hrs by MTT assay. Format: functional, cell-based.

The source made the active and inactive calls. The calls are words filed in the database; no cut-off is given here.

With `CCOC(=O)c1c2c(c(C)n1Cc1ccccc1)-c1oc(=O)c(C(=O)OC)cc1CC2`, the IC50 in experiment [1] is 10 µM; in the experiment on K562 [4], 2.7 µM; in [5], 14 µM; in the experiment with LoVo [6] it was 7.3 µM; in the experiment on Jurkat [9] it was 3.7 µM; in the experiment on LoVo [10], 7.7 µM. The IC50 in the experiment on LoVo [12] was greater than 20 µM; with K562 [14], 6.1 µM; in [15] it was greater than 20 µM; with Jurkat [16], 8.4 µM; in the experiment with K562 [17], greater than 20 µM; in the experiment on Jurkat [19], greater than 20 µM. Also, the outcome in the experiment on Jurkat [2], with Jurkat [7] and with Jurkat [8] was Active. Also, the Activity with Jurkat [3] is recorded as 14.8%; in the experiment on Jurkat [11] it was 11.7%; in the experiment with Jurkat [13] it was 44.2%; in the experiment on Jurkat [18] it was 44.7%.

On to `CCOC(=O)c1cc2c(oc1=O)-c1c(c(C(=O)OCC)n(Cc3ccccc3)c1C)CC2`, for which the IC50 stood at 10.9 µM in experiment [1]; 7.3 µM with K562 [4]; 14.6 µM in experiment [5]; 9.6 µM with LoVo [6]; 7.2 µM with Jurkat [9]; 10.5 µM with LoVo [10]. Also, the IC50 with LoVo [12] was greater than 20 µM; in the experiment on K562 [14] it was 7.5 µM; in experiment [15], greater than 20 µM; in the experiment on Jurkat [16], 8.2 µM; in the experiment on K562 [17], greater than 20 µM; with Jurkat [19] it was greater than 20 µM. In addition, the outcome in the experiment with Jurkat [2], in the experiment with Jurkat [7] and in the experiment with Jurkat [8] was Active. For the same molecule, the Activity in the experiment with Jurkat [3] is 17.2%; in the experiment with Jurkat [11], 17.7%; in the experiment on Jurkat [13], 37.6%; with Jurkat [18] it was 44.7%.

With `CCOC(=O)c1cc2c(oc1=O)-c1c(cn(Cc3ccccc3)c1C)CC2`, the IC50 (in experiment [1]; in the experiment with K562 [4]; in [5]; in the experiment with LoVo [6]; with Jurkat [9]; with LoVo [10]) was greater than 20 µM throughout. For the same molecule, the IC50 (with LoVo [12]; in the experiment with K562 [14]; in [15]; in the experiment with Jurkat [16]; in the experiment with K562 [17]; with Jurkat [19]) was greater than 20 µM throughout.

Regarding `CCOC(=O)c1cc2ccc3c(C(=O)OCC)[nH]c(C)c3c2oc1=O`, the IC50 in experiment [1] is greater than 20 µM; with K562 [4] it was greater than 20 µM; in experiment [5], greater than 20 µM; with LoVo [6], 17.8 µM; in the experiment on Jurkat [9], greater than 20 µM; in the experiment with LoVo [10], greater than 20 µM. For the same molecule, the IC50 (in the experiment with LoVo [12]; in the experiment with K562 [14]; in [15]; with Jurkat [16]; with K562 [17]; with Jurkat [19]) was greater than 20 µM in each case.
